{"source": "ChEMBL document CHEMBL2021780", "about": "“Antineoplastic agents. 548. Synthesis of iodo- and diiodocombstatin phosphate prodrugs” (J Nat Prod, 2012)", "key": {"[1]": {"experiment": "Displacement of [3H]colchicine from tubulin at 1 uM after 10 mins", "method_in_brief": "(§1)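 [³H]colchicine binding: 1.0 μM tubulin with 5.0 μM [³H]colchicine and compound, incubated 10 min at 37 °C. The tubulin–colchicine complex was separated from unbound label by retention on DEAE-cellulose filters. Result is inhibition of radiolabel binding.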"}, "HUVEC [2]": {"tested_on": "HUVEC", "experiment": "Antiangiogenic activity in HUVEC assessed as reduction of cord length at 0.001 ug/ml after 24 hrs by matrigel assay relative to control", "type": "functional", "conditions": "Homo sapiens", "method_in_brief": "(§2)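 Commercial HUVECs grown in EGM-2 were seeded at 2 × 10⁵ cells/mL onto Matrigel, which had been polymerized 15 min at rt and then 30 min at 37 °C, per NCI DTP protocol. Compound was added and cells were incubated 24 h, then imaged by inverted microscopy. Cord length and junction number were scored against untreated control on a scale from − (none) to +++ (same as control), with ++ = 50% of control.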"}, "SF-268": {"tested_on": "SF-268", "experiment": "Growth inhibition of human SF268 cells after 48 hrs by sulforhodamine B assay", "type": "functional", "conditions": "SF-268, 48 h", "method_in_brief": "(§3)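 NCI sulforhodamine B assay. Cells were seeded in 5% FBS/RPMI-1640 and incubated 24 h. Serial compound dilutions were then added for 48 h. Cells were fixed with trichloroacetic acid, stained with SRB and read by microplate reader. GI50 is the concentration giving 50% reduction in net protein increase, calculated from optical density data.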"}, "P388": {"tested_on": "P388", "experiment": "Growth inhibition of mouse P388 cells after 48 hrs by Z1 Beckman/Coulter particle counter analysis", "type": "functional", "conditions": "P388, 48 h, read-out: ED50 (the source's name)", "method_in_brief": "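Mouse P388 leukemia cells were incubated 24 h in 10% horse serum/Fisher medium, then exposed 48 h to serial compound dilutions. ED50 was calculated from cell counts on a Coulter Z1 particle counter.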"}, "BXPC-3": {"tested_on": "BXPC-3", "experiment": "Growth inhibition of human BxPC3 cells after 48 hrs by sulforhodamine B assay", "type": "functional", "conditions": "BXPC-3, 48 h", "method_in_brief": "as §3"}, "SW-1736": {"tested_on": "SW-1736", "experiment": "Growth inhibition of human SW1736 cells after 48 hrs by sulforhodamine B assay", "type": "functional", "conditions": "SW-1736, 48 h"}, "HUVEC [3]": {"tested_on": "HUVEC", "experiment": "Antiangiogenic activity in HUVEC assessed as reduction of cord length at 0.01 ug/ml after 24 hrs by matrigel assay relative to control", "type": "functional", "conditions": "Homo sapiens", "method_in_brief": "as §2"}, "MCF7": {"tested_on": "MCF7", "experiment": "Growth inhibition of human MCF7 cells after 48 hrs by sulforhodamine B assay", "type": "functional", "conditions": "MCF7, 48 h", "method_in_brief": "as §3"}, "HUVEC [4]": {"tested_on": "HUVEC", "experiment": "Antiangiogenic activity in HUVEC assessed as cell growth at 0.01 ug/ml after 24 hrs by sulforhodamine B assay relative to control", "type": "functional, Homo sapiens", "conditions": "Homo sapiens, HUVEC, 24 h; read-out: Activity"}, "[5]": {"experiment": "Growth inhibition of human KAT4 cells after 48 hrs by sulforhodamine B assay", "type": "functional", "conditions": "KAT-4, 48 h"}, "KM-20L2": {"tested_on": "KM-20L2", "experiment": "Growth inhibition of human KM20L2 cells after 48 hrs by sulforhodamine B assay", "type": "functional", "conditions": "KM-20L2, 48 h", "method_in_brief": "as §3"}, "HUVEC [6]": {"tested_on": "HUVEC", "experiment": "Antiangiogenic activity in HUVEC assessed as reduction of number of junctions at 0.0001 ug/ml after 24 hrs by matrigel assay relative to control", "type": "functional, Homo sapiens", "set-up": "scale not given: the % may be the effect or the level left", "method_in_brief": "(§4)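 Matrigel was polymerised in wells (15 min rt, then 30 min 37 °C). HUVECs (2 × 10⁵ cells/mL) were added with compound and incubated 24 h, then imaged by inverted microscope. Cord length and junction number were scored semi-quantitatively versus untreated control (− none to +++ same as control).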"}, "Cryptococcus neoformans": {"tested_on": "Cryptococcus neoformans", "experiment": "Antifungal activity against Cryptococcus neoformans ATCC 90112 by broth microdilution method"}, "HUVEC [7]": {"tested_on": "HUVEC", "experiment": "Antiangiogenic activity in HUVEC assessed as reduction of number of junctions at 0.001 ug/ml after 24 hrs by matrigel assay relative to control", "type": "functional", "conditions": "Homo sapiens", "method_in_brief": "as §2"}, "DU-145": {"tested_on": "DU-145", "experiment": "Growth inhibition of human DU145 cells after 48 hrs by sulforhodamine B assay", "type": "functional", "conditions": "DU-145, 48 h", "method_in_brief": "as §3"}, "Micrococcus luteus": {"tested_on": "Micrococcus luteus", "experiment": "Antibacterial activity against Micrococcus luteus Presque Isle 456 by broth microdilution method", "type": "functional", "method_in_brief": "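Broth microdilution per NCCLS bacterial (M7-A5) and yeast standards. Compounds were reconstituted in sterile DMSO and diluted in the appropriate medium just before testing. MIC is the lowest concentration giving complete inhibition of visible growth (optically clear). Assays were repeated on separate days.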"}, "HUVEC [8]": {"tested_on": "HUVEC", "experiment": "Antiangiogenic activity in HUVEC assessed as cell growth at 0.001 ug/ml after 24 hrs by sulforhodamine B assay relative to control", "type": "functional, Homo sapiens", "conditions": "Homo sapiens, HUVEC, 24 h; read-out: Activity"}, "HUVEC [9]": {"tested_on": "HUVEC", "experiment": "Antiangiogenic activity in HUVEC assessed as cell growth at 0.0001 ug/ml after 24 hrs by sulforhodamine B assay relative to control", "type": "functional, Homo sapiens", "conditions": "Homo sapiens, HUVEC, 24 h; read-out: Activity"}, "HUVEC [10]": {"tested_on": "HUVEC", "experiment": "Antiangiogenic activity in HUVEC assessed as reduction of cord length at 0.0001 ug/ml after 24 hrs by matrigel assay relative to control", "type": "functional, Homo sapiens", "set-up": "scale not given: the % may be the effect or the level left", "method_in_brief": "as §4"}, "HUVEC [11]": {"tested_on": "HUVEC", "experiment": "Antiangiogenic activity in HUVEC assessed as cell growth inhibition after 48 hrs by sulforhodamine B assay", "type": "functional, cell-based", "conditions": "Homo sapiens", "method_in_brief": "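HUVECs were grown in EGM-2 medium and tested with the standard SRB growth assay following NCI Developmental Therapeutics Program Matrigel antiangiogenesis protocols. IC50 (concentration causing 50% inhibition) was calculated from plotted data.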"}, "[12]": {"experiment": "Inhibition of purified tubulin assembly after 20 mins", "method_in_brief": "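Purified tubulin at 10 μM in 0.8 M monosodium glutamate (pH 6.6), 0.4 mM GTP and 4% (v/v) DMSO, with varying compound concentrations. Extent of assembly was measured after 20 min at 30 °C.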"}, "HUVEC [13]": {"tested_on": "HUVEC", "experiment": "Antiangiogenic activity in HUVEC assessed as reduction of number of junctions at 0.01 ug/ml after 24 hrs by matrigel assay relative to control", "type": "functional", "conditions": "Homo sapiens", "method_in_brief": "as §2"}, "NCI-H460": {"tested_on": "NCI-H460", "experiment": "Growth inhibition of human NCI-H460 cells after 48 hrs by sulforhodamine B assay", "type": "functional", "conditions": "NCI-H460, 48 h", "method_in_brief": "as §3"}, "[14]": {"experiment": "Displacement of [3H]colchicine from tubulin at 10 uM after 10 mins", "method_in_brief": "as §1"}, "HUVEC [15]": {"tested_on": "HUVEC", "experiment": "Antiangiogenic activity in HUVEC assessed as cell growth at 0.00001 ug/ml after 24 hrs by sulforhodamine B assay relative to control", "type": "functional", "conditions": "Homo sapiens, read-out: Activity"}}, "note": "The source made the active and inactive calls. No cut-off for these calls is given here.", "data": [{"smiles": "COc1ccc(/C=C\\c2cc(I)c(OC)c(OC)c2)cc1O", "note": "[IODOCOMBSTATIN]", "values": [{"measurement": "inhibition", "setting": "[1]", "result": 78, "unit": "%"}, {"measurement": "Activity", "setting": "HUVEC [2]", "result": "Active"}, {"measurement": "GI50", "setting": "SF-268", "result": 0.18, "unit": "ng/mL"}, {"measurement": "EC50", "setting": "P388", "result": 2, "unit": "ng/mL"}, {"measurement": "GI50", "setting": "BXPC-3", "result": 48, "unit": "ng/mL"}, {"measurement": "GI50", "setting": "SW-1736", "result": 2200, "unit": "ng/mL"}, {"measurement": "Activity", "setting": "HUVEC [3]", "result": "Active"}, {"measurement": "GI50", "setting": "MCF7", "result": 0.22, "unit": "ng/mL"}, {"measurement": "growth at 0.01 µg/mL", "setting": "HUVEC [4]", "result": 14, "unit": "%"}, {"measurement": "GI50", "setting": "[5]", "result": 89, "unit": "ng/mL"}, {"measurement": "GI50", "setting": "KM-20L2", "result": 328, "unit": "ng/mL"}, {"measurement": "Activity", "setting": "HUVEC [6]", "result": 75, "unit": "%"}, {"measurement": "MIC", "setting": "Cryptococcus neoformans", "result": 64000, "unit": "ng/mL"}, {"measurement": "Activity", "setting": "HUVEC [7]", "result": "Active"}, {"measurement": "GI50", "setting": "DU-145", "result": 0.18, "unit": "ng/mL"}, {"measurement": "MIC", "setting": "Micrococcus luteus", "result": 2000, "unit": "ng/mL"}, {"measurement": "growth at 0.001 µg/mL", "setting": "HUVEC [8]", "result": 14, "unit": "%"}, {"measurement": "growth at 0.0001 µg/mL", "setting": "HUVEC [9]", "result": 18, "unit": "%"}, {"measurement": "Activity", "setting": "HUVEC [10]", "result": 75, "unit": "%"}, {"measurement": "IC50", "setting": "HUVEC [11]", "result": 0.04, "unit": "ng/mL"}, {"measurement": "IC50", "setting": "[12]", "result": 2.5, "unit": "µM"}, {"measurement": "Activity", "setting": "HUVEC [13]", "result": "Active"}, {"measurement": "GI50", "setting": "NCI-H460", "result": 0.29, "unit": "ng/mL"}, {"measurement": "inhibition", "setting": "[14]", "result": 100, "unit": "%"}, {"measurement": "growth at 10 pg/mL", "setting": "HUVEC [15]", "result": 90, "unit": "%"}]}]}
